Compound activity as filed in PubChem.
NadD inh: inhibitors of S. aureus NadD, primary screen, biochemical, colorimetric, uHTS; Nicotinate-nucleotide adenylyltransferase NadD (Staphylococcus aureus N315); purified NadD enzyme, colorimetric absorbance read-out; inhibition, % at 20 µM; hit rate 0.78% among 360,000; in the data active = inhibition above about 26%
NR2E3 ag-1: NR2E3 agonists in two-hybrid cells, primary screen, cell-based, luminescence, CHO-S, Gal4-NCOR/VP16-NR2E3 | Photoreceptor-specific nuclear receptor (Homo sapiens), Q9Y5X4 | luciferase | hit rate 0.35% among 360,000 | inhibition of corepressor binding, % at 3.98 µM;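 active = inhibition above the mean of all tested compounds plus 3 SD, cut at about 70% in these data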;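 note: 0% = DMSO with NR2E3 transfected cells and 100% = cells lacking NR2E3 construct; higher means lower luciferase signal from less NR2E3 corepressor binding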
Target sequence (Q9Y5X4 whole entry, looked up, the tested form may be a part): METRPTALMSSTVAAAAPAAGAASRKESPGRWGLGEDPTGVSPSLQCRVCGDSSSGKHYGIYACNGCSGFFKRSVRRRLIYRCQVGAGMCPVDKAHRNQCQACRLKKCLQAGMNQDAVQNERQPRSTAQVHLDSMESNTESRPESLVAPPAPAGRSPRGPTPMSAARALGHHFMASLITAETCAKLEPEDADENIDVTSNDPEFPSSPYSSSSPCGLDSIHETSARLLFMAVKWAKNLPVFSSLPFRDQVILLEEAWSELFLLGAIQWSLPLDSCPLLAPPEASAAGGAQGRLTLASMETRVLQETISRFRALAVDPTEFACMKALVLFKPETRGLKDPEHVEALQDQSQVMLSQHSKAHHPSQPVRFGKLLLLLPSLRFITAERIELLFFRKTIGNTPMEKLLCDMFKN
bovine MsrA act: bovine MsrA enzyme activators, primary screen, biochemical, absorbance, HTS; purified bovine MsrA, absorbance read-out; activation, % at 10.6 µM; hit rate 0.3% among 360,000; AID 602163, 2012; in the data active = activation above about 7.5%;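 note: 0% = vehicle and 100% = reference activator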
NR2E3 ag-2: inhibitors of NR2E3-RetCOR corepressor binding, primary screen, NR2E3 agonist project, biochemical, TR-FRET, GST-NR2E3, biotin-RetCOR; inhibition of corepressor binding, % at 4.78 µM; 1536-well; hit rate 0.12% among 320,000; Photoreceptor-specific nuclear receptor (Homo sapiens), Q9Y5X4;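 active = percent inhibition above the cutoff of mean plus 3 SD of all tested compounds, set per screening campaign, cut at about 20% in these data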;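 note: 0% = DMSO wells and 100% = biotin wells as full block of FRET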
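Test system – NR2E3–RetCOR corepressor complex · Quantity – NR2E3 fusion 1.35 nM · Buffer or medium – Tris pH 7.5 · Incubation – Compound–protein incubation for 5 h at 4 °C · Technique – TR-FRET, Eu(K)-anti-GST donor, streptavidin-D2 acceptor, ex 340, em 617/671 nm · Evaluation – percent inhibition of 671/617 nm emission ratio versus biotin and DMSO controls · Plate – 1536-well format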
MsrA inh: bovine MsrA enzyme inhibitors, primary screen, biochemical, absorbance, HTS. purified bovine MsrA, absorbance read-out. inhibition, % at 15.5 µM. hit rate 0.75% among 360,000; in the data active = inhibition above about 4.5%;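 note: 0% = vehicle wells with enzyme and 100% = reference inhibitor wells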
GalR3 antag: GalR3 antagonists in HEK293 cells, primary screen, cell-based, fluorescence readout; Galanin receptor type 3 (Homo sapiens), O60755; HEK293 GalR3-CNG cAMP membrane potential fluorescence; galR3 body fused to GalR1 C-terminus; inhibition, % at 3 µM; hit rate 0.44% among 360,000; AID 651719, 2012;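 active = inhibition above the screen-wide average plus 3 SD, cut at about 13% in these data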;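 note: forskolin and galanin both at EC90 stimulate the cells; cAMP rise reported by CNG channel membrane potential dye signal; 0% = forskolin plus galanin with DMSO and 100% = forskolin alone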
Target sequence (O60755 1-299 limits assumed): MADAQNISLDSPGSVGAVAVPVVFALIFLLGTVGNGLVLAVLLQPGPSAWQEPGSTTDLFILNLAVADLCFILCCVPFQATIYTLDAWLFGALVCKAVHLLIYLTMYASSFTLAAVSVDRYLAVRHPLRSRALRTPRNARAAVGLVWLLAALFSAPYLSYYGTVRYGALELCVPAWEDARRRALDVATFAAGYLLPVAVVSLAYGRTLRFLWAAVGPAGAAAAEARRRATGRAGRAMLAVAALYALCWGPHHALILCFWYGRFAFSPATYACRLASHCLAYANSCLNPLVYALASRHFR
GalR3 conf: GalR3 antagonist hit confirmation, cell-based, fluorescence, triplicate. AID 652245, 2013. HEK293 GalR3 CNG cAMP biosensor, membrane potential fluorescence; galR3 fused to GalR1 carboxy tail; challenged with forskolin and galanin at EC90. shares compounds with GalR3 antag. hit rate 59% among 1,600. inhibition, % at 3 µM;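 active = inhibition above the primary screen's cutoff, the mean inhibition of all screened compounds plus 3 SD, cut at about 13% in these data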;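 note: 0% = forskolin plus galanin and 100% = forskolin alone with DMSO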
CNG parental: nonspecific cAMP agonists in parental HEK-CNG cells, counter-screen for GalR3 antagonist project, cell-based, fluorescence, high throughput; shares compounds with GalR3 antag; HEK293-CNG parental cells, cAMP membrane potential fluorescence; normalised: DMSO wells 0%, forskolin wells 100%; activation, % at 3 µM; hit rate 10% among 1,600; AID 652268, 2013; in the data active = activation above about 1.3%
* = called active by the depositor; . = no result shown. In the library only some 2.5% were active in any assay of this set; here they are far more common.

SMILES | NadD inh | NR2E3 ag-1 | bovine MsrA act | NR2E3 ag-2 | MsrA inh | GalR3 antag | GalR3 conf | CNG parental
CN1C(=O)C(c2ccccc2[N+](=O)[O-])C(=O)c2ccccc21 (stereo not given) | -8 | -6 | -2 | -2 | 0 | -6 | . | .
O=C(N/N=C/c1ccco1)c1ccc(Br)o1 | 9 | -70 | -4 | 2 | 3 | -1 | . | .
COc1ccc(CCNC(=O)c2ccc(Cl)c(S(=O)(=O)N3CCCCCC3)c2)cc1 | -11 | 42 | -2 | 1 | -2 | 88* | 99* | 0
O=c1c2ccccc2nc2c3ccccc3c(NCc3ccccn3)nn12 | 2 | -2 | -4 | 2 | 1 | -2 | . | .
Cc1ccc(C(=O)c2cc([N+](=O)[O-])ccc2N2CC(C)OC(C)C2)cc1 (stereo not given) | -7 | 13 | -1 | -2 | 0 | -3 | . | .
CC(=O)Nc1ccc(S(=O)(=O)NCC(=O)OCC(=O)N2CCCCCC2)cc1 | 1 | -2 | -3 | 2 | 0 | -1 | . | .
CC(=O)c1cccc(NC(=O)N2CCCCCC2)c1 | 5 | -16 | -3 | 0 | 0 | -1 | . | .
COc1ccc(NC(=O)CN2CCCCC2)c([N+](=O)[O-])c1 | 1 | -32 | 0 | 2 | 1 | 4 | . | .
C(=N\NC1=Nc2cccc3cccc1c23)/c1ccccc1 | 6 | -169 | -9 | -1 | 1 | 0 | . | .
CCOC(=O)c1cccc(NC(=O)CN(C)S(=O)(=O)c2cnc[nH]2)c1 | 2 | -28 | 2 | -2 | 0 | -2 | . | .
COc1ccc(N2C(=O)CN(Cc3cc(OC)c(OC)c(OC)c3)C2=S)cc1 | -4 | -3 | -1 | -4 | -1 | 14* | 6 | -1
CCOc1cc(/C=N/O)cc(Br)c1OCC(=O)NCc1ccccc1 | -5 | 22 | -8 | -2 | 1 | 3 | . | .
COc1cc(/C=C(/C#N)c2ccc(C)cc2)ccc1Oc1ccc([N+](=O)[O-])cn1 | -3 | 11 | -5 | 0 | -1 | -3 | . | .
COc1ccc(C2=NN(C(=O)CCC(=O)O)C(c3ccccc3)C2)cc1 (stereo not given) | 1 | -9 | -3 | . | 0 | -9 | . | .
COc1ccc(OC)c(CCNC(=O)C(C)n2nc(C)c3c(C)n(-c4ccc(C)cc4)nc3c2=O)c1 (stereo not given) | 0 | 39 | -4 | 1 | 0 | 50* | 91* | 0
CC(C)c1ccc(S(=O)(=O)c2n[nH]n3c2nc(=O)c2ccccc23)cc1 | 17 | -28 | -3 | 1 | -1 | 0 | . | .
CC(Oc1ccc(Cl)cc1)c1ccn[nH]1 (stereo not given) | 2 | 0 | -11 | 5 | 0 | -6 | . | .
COc1ccc(C(=O)Nc2ccc(S(=O)(=O)N3CCc4ccccc43)cc2)cc1 | 1 | 15 | -11 | 2 | 0 | 30* | 86* | -2
O=C(O)c1ccccc1NS(=O)(=O)c1ccc(NN=Cc2ccc(F)cc2)c([N+](=O)[O-])c1 | 12 | -20 | -5 | . | . | . | . | .
CCCCCCCn1ccc(=N)cc1 | 8 | 18 | -1 | 1 | -1 | 16* | 33* | 0
O=C(O)COn1c(-c2ccc(Cl)cc2)nc2ccc(Cl)cc21 | -3 | -132 | -1 | -4 | 2 | 30* | 14* | 0
CCOc1ccc(-c2ccc(SCC)nn2)cc1 | 1 | -117 | -1 | -2 | 1 | . | -5 | 0
OCC1OC(n2cnc3c(NC4CCCCC4)ncnc32)C(O)C1O (stereo not given) | -6 | -7 | -12 | 0 | -1 | 36* | 49* | 0
CCCCCCCC[n+]1cccc2c3ccccc3ccc21 | 18 | 10 | -1 | 1 | 1 | 65* | 54* | 3.1*
COc1ccc(-c2nc3cc(NC(=O)Cc4ccc(OC)c(OC)c4)ccc3o2)cc1 | -9 | 11 | -14 | -1 | 3 | 38* | 11 | 0
SMILES | NadD inh | NR2E3 ag-1 | bovine MsrA act | NR2E3 ag-2 | MsrA inh | GalR3 antag | GalR3 conf | CNG parental
Cc1nc2scc(-c3ccccc3)c2c(=O)n1N=C1C=CC(=O)C=C1 | . | . | . | . | 0 | 15* | 24* | 0
CC1Cc2ccccc2N1C(=O)c1cnc2n(c1=O)CCS2 (stereo not given) | -3 | 11 | -6 | -1 | 2 | . | . | .
COC(=O)c1cc(S(=O)(=O)N2CCN(c3ccccc3OC)CC2)cn1C | -3 | -2 | -4 | -1 | -1 | -2 | . | .
CC(C)=CCc1c2c(c3occ(-c4ccc(O)cc4)c(=O)c3c1O)C=CC(C)(C)O2 | 4 | -21 | -3 | 5 | 1 | 20* | 24* | 0
Cc1ccccc1CSc1nc2ccccc2c(=O)[nH]1 | -1 | 10 | -11 | 3 | 1 | -4 | . | .
COC(=O)Nc1cc(C)nc2ccccc12 | -3 | 18 | -9 | 2 | 1 | -1 | . | .
Cc1oc(-c2ccc(Cl)cc2)nc1CN1CCCC(C(=O)N2CCN(C(=O)c3ccco3)CC2)C1 (stereo not given) | -2 | 9 | -1 | -1 | 0 | 84* | 101* | 1
CCOc1ccccc1C(=O)NCC(=O)NCC(C)(C)N1CCOCC1 | -8 | -7 | -6 | 0 | 0 | -3 | . | .
COc1ccc(NC(=O)C2CCN(S(=O)(=O)c3ccc4c(c3)NC(=O)C(C)S4)CC2)cc1 (stereo not given) | -4 | 4 | -3 | 0 | 0 | 1 | . | .
COc1ccc(CNC(=O)c2sc(=O)n(Cc3cc(Cl)ccc3OC)c2C)cc1 | -3 | 39 | 0 | . | 2 | -6 | . | .
COc1ccc(CC2(CO)CCN(Cc3cccc(OC)c3OC)CC2)cc1 | -4 | -5 | -1 | 0 | 1 | 26* | 2 | 2.1*
C=CCNc1ncnc2c1ncn2C1OC(CO)C(O)C1O (stereo not given) | -2 | -1 | -1 | 3 | 0 | 99* | 99* | 1
COc1ccccc1NC(=O)c1ccc(NS(=O)(=O)c2cccc3cccnc23)cc1 | 3 | -14 | -3 | -9 | 0 | 4 | . | .
